This passage reports AD50, ED50 and Protection results from ChEMBL document CHEMBL1121528, “Synthesis and pharmacology of 8-amino-3-(cyclopropylmethyl)-1,2,3,4,5,6-hexahydro-cis-6,11-dimethyl-2,6-methano-3-benzazocine and related compounds” (1980).

The structures appear in SMILES notation. Active and inactive are the calls of the source. No cut-off for these calls is given here.

For assay [1], the system named is Rattus norvegicus. In words: Analgesic dose required for its phenazocine antagonistic activity in rat after peroral administration; I = inactive at 40. In kind it is functional, organism-based. The essentials:
(§1)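 Narcotic antagonist activity in rats by the Harris–Pierson tail-flick procedure against phenazocine, with compounds given orally. AD50 reported in mg/kg with 95% confidence limits, calculated as free base.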

The subject of assay [2] is Mus musculus. The assay is described as follows: Effective dose required for its agonist activity in mouse by acetylcholine writhing test after sc administration. In kind it is functional. The essentials: (§2)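 Agonist (analgesic) screens: modified D'Amour-Smith tail-flick, phenylquinone-induced writhing, acetylcholine-induced writhing (mouse), and rat bradykinin test. Compounds given sc or po.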
On the technique in general: An intraperitoneal irritant provokes the stretching counted in writhing tests.

Assay [3] relates to Mus musculus. The assay is described as follows: Effective dose required for its agonist activity in Phenylquinone writhing test after sc administration. It counts as functional. The essentials: as §2
The species entered for assay [4] is Rattus norvegicus. The assay is described as follows: Tested for peroral analgesic dose required for its narcotic activity in meperidine. It counts as functional.
The subject of assay [5] is Rattus norvegicus. In words: Analgesic dose required for its phenazocine antagonistic activity in rat after peroral administration. In kind it is functional. The essentials: as §1
Assay [6] deals with Rattus norvegicus. In words: Analgesic dose required for its narcotic activity morphine after po administration. In kind it is functional.
Assay [7] has as its system Rattus norvegicus. In words: Analgesic dose required for its narcotic activity in meperidine after sc administration. In kind it is functional.
In assay [8] the test system is Rattus norvegicus. The assay is described as follows: Analgesic dose required for its narcotic activity in Phenazocine after sc administration. It counts as functional.
For assay [9], the system named is Rattus norvegicus. In words: Analgesic dose required for its narcotic activity in meperidine after po administration. In kind it is functional.
The species entered for assay [10] is Rattus norvegicus. The assay is described as follows: Analgesic dose required for its narcotic activity in morphine. In kind it is functional.
The subject of assay [11] is Rattus norvegicus. In words: Effective dose required for its agonist activity in rat bradykinin test after sc administration. In kind it is functional. The essentials: as §2
For assay [12], the system named is Mus musculus. In words: Effective dose required for its agonist activity in acetylcholine test after sc administration. It counts as functional. The essentials:
as §2

Assay [13] deals with Rattus norvegicus. The assay is described as follows: Effective dose required for its agonist activity in rat bradykinin test after po administration. It counts as functional. The essentials:
as §2

In assay [14] the test system is Mus musculus. The assay is described as follows: Effective dose required for its agonist activity in mouse by phenylquinone test after sc administration. In kind it is functional. The essentials: as §2
For assay [15], the system named is Mus musculus. In words: Effective dose required for its agonist activity in acetylcholine test after po administration. It counts as functional. The essentials:
as §2

For assay [16], the system named is Rattus norvegicus. The assay is described as follows: Analgesic dose required for its narcotic activity in Phenazocine after po administration. In kind it is functional.
The subject of assay [17] is Rattus norvegicus. In words: Effective dose required for its agonist activity in rat tail flick test after sc administration; I = inactive. It counts as functional, organism-based. The essentials: as §2
Assay [18] concerns Mus musculus. In words: Effective dose required for its agonist activity in phenylquinone test after po administration. In kind it is functional. The essentials:
as §2

Assay [19] has as its system Rattus norvegicus. In words: Analgesic dose required for its narcotic activity in morphine after sc administration. In kind it is functional.
Assay [20] concerns Rattus norvegicus. The assay is described as follows: analgesic dose required for its phenazocine antagonistic activity in rat after peroral administration; I = inactive. It counts as functional, organism-based. The essentials: as §1
In assay [21] the test system is Rattus norvegicus. In words: Analgesic dose required for its phenazocine antagonistic activity in rat after peroral administration; ? = Questionable activity. It counts as functional, organism-based. The essentials: as §1
The test system of assay [22] is Rattus norvegicus. The assay is described as follows: Analgesic dose required for its narcotic activity in meperidine after peroral administration. In kind it is functional.
For assay [23], the system named is Rattus norvegicus. In words: Analgesic dose required for its narcotic activity morphine after peroral administration. In kind it is functional.
Assay [24] concerns Rattus norvegicus. In words: Analgesic dose required for its narcotic activity in Phenazocine after peroral administration. In kind it is functional.
The subject of assay [25] is Rattus norvegicus. In words: Effective dose required for its agonist activity in bradykinin test after sc administration. In kind it is functional. The essentials: as §2

`CCCCNc1ccc2c(c1)[C@@]1(C)CCN(CC3CC3)C(C2)[C@@H]1C`: the AD50 entry with Rattus norvegicus [1] is “inactive”. The 50% effective dose (ED50) (in general, the dose that gives a 50% effect, or the effect in half of the subjects) with Mus musculus [2] came to 1 mg/kg.

As for `CCNc1ccc2c(c1)[C@@]1(C)CCN(CC3CC3)C(C2)[C@@H]1C`, the AD50 entry with Rattus norvegicus [1] was “inactive”. The compound also yielded a median effective dose (ED50) in the assay on Mus musculus [2] of 1.3 mg/kg.

In the assay on Mus musculus [3], `C[C@H]1C2Cc3ccc([N+](=O)[O-])cc3[C@@]1(C)CCN2CC1CC1.Cl` gave a 50% effective dose (ED50) of 24 mg/kg. This compound had an AD50 in the assay filed under Rattus norvegicus [4] of 9.6 mg/kg.

The compound `C=CCN1CC[C@]2(C)c3cc(N)ccc3CC1[C@@H]2C` displayed an ED50 in the assay on Mus musculus [2] of 2.5 mg/kg. Further, the AD50 with Rattus norvegicus [5] turned out to be 1.5 mg/kg.

For `CCCN1CC[C@]2(C)c3cc(N)ccc3CC1[C@@H]2C`, the ED50 in the assay on Mus musculus [2] worked out at 5.6 mg/kg. Further, in the assay with Rattus norvegicus [5], the AD50 worked out at 2 mg/kg.

In the case of `C[C@H]1C2Cc3ccc(N)cc3[C@@]1(C)CCN2CC1CC1`, the AD50 in the assay on Rattus norvegicus [6] amounted to 15 mg/kg; in the assay with Rattus norvegicus [7], 2 mg/kg; in the assay with Rattus norvegicus [8] it was 2.7 mg/kg; with Rattus norvegicus [9] it was 8.8 mg/kg; in the assay filed under Rattus norvegicus [10], 3.7 mg/kg; with Rattus norvegicus [16], 10 mg/kg. For the same compound, the ED50 in the assay on Rattus norvegicus [11] amounted to 1.2 mg/kg; with Mus musculus [12] it was 0.8 mg/kg; with Rattus norvegicus [13] it was 8.1 mg/kg; in the assay with Mus musculus [14], 1.4 mg/kg; in the assay on Mus musculus [15], 3.2 mg/kg; with Mus musculus [18], 7.2 mg/kg. Besides, the ED50 entry in the assay with Rattus norvegicus [17] is “inactive”.

For the compound `CC(C)=CCN1CC[C@]2(C)c3cc(O)ccc3C[C@H]1[C@H]2C` [(+)-PENTAZOCINE], the AD50 with Rattus norvegicus [6] was found to be 140 mg/kg; with Rattus norvegicus [7], 3.9 mg/kg; in the assay on Rattus norvegicus [8], 6.3 mg/kg; with Rattus norvegicus [19], 9 mg/kg; in the assay with Rattus norvegicus [9], 68 mg/kg; in the assay on Rattus norvegicus [16], 76 mg/kg. For the same compound, the 50% effective dose (ED50) turned out to be 2.6 mg/kg in the assay with Rattus norvegicus [11], 3.8 mg/kg in the assay on Mus musculus [14] and 95 mg/kg in the assay with Mus musculus [18]. This compound also gave a Protection with Rattus norvegicus [13] of 40 mg/kg. In addition, the ED50 result in the assay with Rattus norvegicus [17] is “inactive”.

For the compound `C[C@H]1C2Cc3ccc(NCc4ccccc4)cc3[C@@]1(C)CCN2CC1CC1`, in the assay on Rattus norvegicus [5], the AD50 came out at 1 mg/kg.

As to `CC(C)CN1CC[C@]2(C)c3cc(N)ccc3CC1[C@@H]2C`, the ED50 in the assay on Mus musculus [2] turned out to be 1.5 mg/kg. The AD50 in the assay with Rattus norvegicus [5] stood at 9.4 mg/kg.

`CNc1ccc2c(c1)[C@@]1(C)CCN(CC3CC3)C(C2)[C@@H]1C` showed an ED50 with Mus musculus [2] of 0.44 mg/kg. Further, the AD50 with Rattus norvegicus [5] came to 1.35 mg/kg.

For the compound `C[C@H]1C2Cc3ccc(NCC4CC4)cc3[C@@]1(C)CCN2CC1CC1.Cl`, the median effective dose (ED50) with Mus musculus [2] was 0.7 mg/kg. This compound also returned an AD50 with Rattus norvegicus [5] of 8 mg/kg.

In the assay with Mus musculus [2], `C[C@H]1C2Cc3ccc(N(C)C)cc3[C@@]1(C)CCN2CC1CC1` returned an ED50 of 0.79 mg/kg.

Take `C[C@H]1C2Cc3ccc(N)cc3[C@@]1(C)CCN2`: the AD50 entry in the assay on Rattus norvegicus [20] is “inactive”. In the assay on Mus musculus [2], this compound returned a 50% effective dose (ED50) of 6.1 mg/kg.

In the assay with Mus musculus [2], `CCCNc1ccc2c(c1)[C@@]1(C)CCN(CC3CC3)C(C2)[C@@H]1C` yielded a 50% effective dose (ED50) of 1.2 mg/kg. The AD50 entry in the assay with Rattus norvegicus [21] was “Questionable activity”.

With `C[C@H]1[C@H]2Cc3ccc(O)cc3[C@]1(C)CCN2CC1CC1` [CYCLAZOCINE], the AD50 is 0.019 mg/kg in the assay with Rattus norvegicus [7]; 4.2 mg/kg with Rattus norvegicus [22]; 4.3 mg/kg in the assay on Rattus norvegicus [23]; 0.028 mg/kg with Rattus norvegicus [8]; 0.029 mg/kg in the assay on Rattus norvegicus [19]; 3.1 mg/kg in the assay on Rattus norvegicus [24]. The median effective dose (ED50) with Rattus norvegicus [13] is 3.7 mg/kg; in the assay with Mus musculus [14], 0.04 mg/kg; in the assay on Rattus norvegicus [25], 0.04 mg/kg; with Mus musculus [18] it was 3.6 mg/kg. Moreover, the ED50 result in the assay with Rattus norvegicus [17] is “inactive”.
